# Biological target: T1, Thermolysin (Bacillus thermoproteolyticus, UniProt P00800)
# T1 sequence (P00800 whole entry): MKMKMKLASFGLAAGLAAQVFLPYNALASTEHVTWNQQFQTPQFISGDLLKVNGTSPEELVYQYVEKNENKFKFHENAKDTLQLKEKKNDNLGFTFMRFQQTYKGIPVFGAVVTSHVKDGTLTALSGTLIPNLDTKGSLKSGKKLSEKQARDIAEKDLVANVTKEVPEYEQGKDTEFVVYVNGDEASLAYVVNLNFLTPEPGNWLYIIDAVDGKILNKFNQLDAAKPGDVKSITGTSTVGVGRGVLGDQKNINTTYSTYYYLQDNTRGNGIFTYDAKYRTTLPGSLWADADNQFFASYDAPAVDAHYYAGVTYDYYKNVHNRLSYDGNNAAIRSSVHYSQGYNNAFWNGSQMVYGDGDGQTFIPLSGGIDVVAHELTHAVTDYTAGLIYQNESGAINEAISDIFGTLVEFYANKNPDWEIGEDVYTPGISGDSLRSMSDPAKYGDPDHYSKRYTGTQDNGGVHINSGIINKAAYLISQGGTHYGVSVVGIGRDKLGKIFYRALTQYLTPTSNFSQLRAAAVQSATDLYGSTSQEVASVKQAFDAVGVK
# Assay: Inhibition of Bacillus thermoproteolyticus TLN using 2-furanacryloyl-Gly-Leu-NH2 substrate by biochemical assay
# Procedure, shortened: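 Read photometrically at 345 nm, 25.0 ± 0.2 °C, in 0.05 M Tris with 0.02 M CaCl2, 2.5 M NaBr, 1.25% DMF, pH 7.3. Final enzyme ~8 nM (stock quantified by A280). Inhibitor spanned 0.5Ki–10Ki. IC50 from υ0/υi vs [I] plots (Ki above 30 nM) or Henderson plots (below). Ki via Cheng-Prusoff (Km 3.9 ± 0.6 mM), averaged over at least three determinations.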
row,SMILES,Ki
1,CCC[C@H](NC(=O)[C@H](CC(C)C)NP(=O)(O)CNC(=O)OCc1ccccc1)C(=O)O,5.5 nM
2,C[C@H](NP(=O)(O)CNC(=O)OCc1ccccc1)C(=O)NCC(=O)O,189000 nM
3,CCCNC(=O)[C@H](CC(C)C)NP(=O)(O)CNC(=O)OCc1ccccc1,60 nM
4,CC(C)C[C@H](NC(=O)[C@H](C)NP(=O)(O)CNC(=O)OCc1ccccc1)C(=O)O,5920 nM
5,CC(C)C[C@H](NP(=O)(O)CNC(=O)OCc1ccccc1)C(=O)N[C@H](C(=O)O)C(C)C,5.8 nM
6,CC(C)C[C@H](NC(=O)[C@H](CC(C)C)NP(=O)(O)CNC(=O)OCc1ccccc1)C(=O)O,10 nM
7,CC[C@H](NP(=O)(O)CNC(=O)OCc1ccccc1)C(=O)N[C@@H](CC(C)C)C(=O)O,596 nM
8,CC(C)C[C@H](NP(=O)(O)CNC(=O)OCc1ccccc1)C(=O)NCCc1ccccc1,296 nM
9,CC[C@H](NC(=O)[C@H](C)NP(=O)(O)CNC(=O)OCc1ccccc1)C(=O)O,1370 nM
10,CC(C)C[C@H](NP(=O)(O)CNC(=O)OCc1ccccc1)C(=O)NCCc1cccs1,189 nM
11,CC[C@H](NP(=O)(O)CNC(=O)OCc1ccccc1)C(=O)NCCC(C)C,1970 nM
12,CC(C)C[C@H](NP(=O)(O)CNC(=O)OCc1ccccc1)C(=O)NCC(C)(C)C,100 nM
13,CC[C@H](NC(=O)[C@H](CC(C)C)NP(=O)(O)CNC(=O)OCc1ccccc1)C(=O)O,4.9 nM
14,CNC(=O)[C@H](C)NP(=O)(O)CNC(=O)OCc1ccccc1,185000 nM
15,CCC(C)CNC(=O)[C@H](CC(C)C)NP(=O)(O)CNC(=O)OCc1ccccc1 (some centres undefined),26 nM
16,C[C@H](NP(=O)(O)CNC(=O)OCc1ccccc1)C(=O)N[C@@H](Cc1ccccc1)C(=O)O,31100 nM
17,C[C@H](NP(=O)(O)CNC(=O)OCc1ccccc1)C(=O)NCCc1ccccc1,45200 nM

row,SMILES,Ki
1,CCCCCNC(=O)[C@H](CC(C)C)NP(=O)(O)CNC(=O)OCc1ccccc1,59 nM
2,CC(C)C[C@H](NP(=O)(O)CNC(=O)OCc1ccccc1)C(=O)N[C@@H](CC(C)(C)C)C(=O)O,40 nM
3,CC(C)C[C@H](NP(=O)(O)CNC(=O)OCc1ccccc1)C(=O)NCCC(C)(C)C,43 nM
4,CCC[C@H](NP(=O)(O)CNC(=O)OCc1ccccc1)C(=O)NCCC(C)C,219 nM
5,CCCCNC(=O)[C@H](CC(C)C)NP(=O)(O)CNC(=O)OCc1ccccc1,67 nM
6,CCC[C@H](NP(=O)(O)CNC(=O)OCc1ccccc1)C(=O)N[C@@H](CC(C)C)C(=O)O,29 nM
7,CCC(C)[C@H](NC(=O)[C@H](CC(C)C)NP(=O)(O)CNC(=O)OCc1ccccc1)C(=O)O (some centres undefined),12 nM
8,CCCC[C@H](NC(=O)[C@H](CC(C)C)NP(=O)(O)CNC(=O)OCc1ccccc1)C(=O)O,5.3 nM
9,CC(C)C[C@H](NP(=O)(O)CNC(=O)OCc1ccccc1)C(=O)N[C@@H](Cc1ccccc1)C(=O)O,54 nM
10,CC(C)C[C@H](NP(=O)(O)CNC(=O)OCc1ccccc1)C(=O)N[C@@H](Cc1cccs1)C(=O)O,24 nM
11,CC(C)C[C@H](NP(=O)(O)CNC(=O)OCc1ccccc1)C(=O)N[C@H](C(=O)O)C(C)(C)C,31 nM
12,C[C@H](NC(=O)[C@H](C)NP(=O)(O)CNC(=O)OCc1ccccc1)C(=O)O,7200 nM
13,CC(C)CCNC(=O)[C@H](CC(C)C)NP(=O)(O)CNC(=O)OCc1ccccc1,69 nM
14,CC(C)CCNC(=O)[C@H](C)NP(=O)(O)CNC(=O)OCc1ccccc1,19500 nM
15,CC(C)CNC(=O)[C@H](CC(C)C)NP(=O)(O)CNC(=O)OCc1ccccc1,37 nM
16,CCNC(=O)[C@H](C)NP(=O)(O)CNC(=O)OCc1ccccc1,56200 nM
17,CCCNC(=O)[C@H](C)NP(=O)(O)CNC(=O)OCc1ccccc1,12400 nM
